UPR XBP1 act – adaptive UPR (XBP1) activation. CHO-XBP1 luciferase reporter, IRE1-XBP1 UPR activation, luminescence; percent of tunicamycin response, DMSO as zero. activation, % at 20 µM. actives 0.33% (n = 330,000);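 active = versus positive control, 20 µM dose yields 30% or more activation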;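 also: 100% = tunicamycin at 10 µg/mL and 0% = DMSO only wells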
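Assay system: CHO-XBP1 luciferase reporter cells; Schedule: 6 h treatment, 37 °C; Detection: glow luminescence from Steady-Glo reagent; Benchmarks: high control tunicamycin 10 µg/mL final, low control DMSO vehicle only.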
tim10-1 inh – growth inhibitors of tim10-1 mutant yeast | AID 463190 | S. cerevisiae tim10-1 ts strain growth, BacTiter-Glo, 24 h | actives 2.2% (n = 330,000) | inhibition, % at 20 µM;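 active = inhibition of at least 40%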;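 also: mutant grown at 25 °C; 0% = DMSO wells with yeast and 100% = wells holding no yeast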
CHOP UPR activ – apoptotic UPR (CHOP) activation. AID 449763. CHO-CHOP luciferase reporter, luminescence; percent of tunicamycin response over DMSO baseline. actives 0.34% (n = 330,000). activation, % at 10 µM;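 active = at 10 µM dose, activation of 40% or more, normalized to positive control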;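 also: 100% = tunicamycin at 10 µg/mL and 0% = DMSO alone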
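System: CHO-CHOP luciferase reporter cell line | Buffer or medium: F12 medium containing 10% fetal bovine serum | Doses: One dose, 10 µM in 0.5% DMSO | Times: 6 h compound exposure at 37 °C after overnight seeding | Signal: Luciferase luminescence | Read-out: % activation vs tunicamycin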
tim23-1 inh – tim23-1 yeast growth inhibition | S. cerevisiae tim23-1 growth, BacTiter-Glo luminescence, 24 h | actives 1.3% (n = 330,000) | inhibition, % at 20 µM | AID 463212;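 active = growth inhibition of the mutant yeast at or above 50%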;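 also: temperature-sensitive mutant grown at 25 °C; plate controls were DMSO-treated mutant yeast for no effect and medium wells lacking yeast for full effect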
TIM10 inh – growth inhibitors of TIM10 yeast strain; S. cerevisiae TIM10 strain growth, BacTiter-Glo luminescence, 24 h; inhibition, % at 10 µM; actives 1.4% (n = 330,000);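 active = inhibition of 40% or more at the single tested concentration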;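 also: wild-type TIM10 isogenic control strain grown at permissive 25 °C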
UPR CHOP confirm – confirmation of apoptotic unfolded protein response (CHOP) activators | actives 64% (n = 1,000) | CHO-CHOP cells, CHOP-luciferase reporter luminescence; percent of tunicamycin response, DMSO as zero | shares compounds with CHOP UPR activ | activation, % at 10 µM | AID 463112; in the data active = activation above about 33%;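 also: 0% = DMSO wells and 100% = tunicamycin 10 µg/mL wells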
Numbers without * were called inactive; / = not tested or not shown. The list is not random: actives were taken first. Their share in the collection is about 3.9%.

SMILES	UPR XBP1 act	tim10-1 inh	CHOP UPR activ	tim23-1 inh	TIM10 inh	UPR CHOP confirm
CCN(C[C@H]1N[C@@](C)(C(=O)OC)[C@H]2C(=O)N(C)C(=O)[C@@H]12)C(=O)c1ccc(C(C)(C)C)cc1	-1	9	-1	16	1	/
CCOC(=O)c1cc(-c2ccc(/C=C3/C(=O)N(c4ccc(C(=O)O)cc4)N=C3C)o2)ccc1Cl	6	29	87*	28	14	135*
COc1ccc2c(c1)CCc1c(C(=O)Nc3cc(C)n(Cc4ccc(Cl)cc4)n3)noc1-2	142*	8	107*	-4	0	121*
Cc1csc(NC(=O)c2oc3ccccc3c2C)n1	-1	-19	3	21	-5	/
O=C(c1cnc2ccccc2n1)N1CCN(c2ccc(C(F)(F)F)cn2)CC1	-4	27	0	24	21	/
CC(=O)Nc1ccc(NC2=C(Cl)C(=O)c3ccccc3C2=O)cc1	-1	26	45*	29	33	20
CCOc1cc(/C=C2/C(=O)ON=C2C)ccc1O	14	11	8	12	-20	/
Cc1ccc(NN2C(=O)C=C(c3ccccc3)C2=O)cc1	-10	-5	54*	36	9	172*
COC(=O)N/N=C/c1ccc([N+](=O)[O-])o1	-3	20	0	22	6	/
Cn1c(-c2cccc(OCc3ccccc3)c2)nc2c1c(=O)[nH]c(=O)n2Cc1ccccc1	16	-21	76*	-10	-7	144*
Fc1ccc(N2CCN(Cc3nnc(-c4ccccc4)o3)CC2)cc1	-2	6	-1	26	-14	/
CCOC(=O)c1c(NC(=O)Cc2cccs2)sc(C(=O)NC2CCCC2)c1C	6	11	-1	-23	-4	/
O=C(OCC(=O)c1ccc[nH]1)c1cncc(Br)c1	-1	-9	0	-4	-10	/
CCc1nnc(NC(=O)c2nc(S(=O)(=O)Cc3ccc(C)cc3)ncc2Cl)s1	-7	-4	51*	12	8	38*
Cc1cc(NC(=O)CCS(=O)(=O)c2nc(-c3ccccc3)cc(C(F)(F)F)n2)no1	-9	36	138*	48	25	466*
CCCc1cc(=O)oc2cc(C)cc(OC(C)C(=O)NCc3ccccn3)c12 (configuration not stated)	-2	20	-2	2	1	/
COc1cccc(CNc2cnc3ccccc3c2)c1O	-1	36	4	36	31	/
CCc1nnc(NC(=O)c2nc(S(=O)(=O)Cc3cccc(C)c3)ncc2Cl)s1	-11	18	72*	22	9	30
Cc1ccc(S(=O)(=O)CCC(=O)NCc2ccccc2F)cc1	-1	-18	2	-3	9	/
NC(=O)c1cc([N+](=O)[O-])ccc1NCC1CCCCC1	4	24	2	14	13	/
O=C1N[C@@H](Cc2ccccc2)C(=O)N2[C@@H]1C[C@@]1(Br)c3ccccc3N(S(=O)(=O)c3ccccc3)[C@@H]21	-2	15	0	21	13	/
CC12CCC(=O)N1C(C(=O)Nc1nc(-c3ccccc3Cl)cs1)CS2 (configuration not stated)	1	26	4	30	10	/
Cc1nc2scc(-c3ccccc3)c2c(=O)n1N=C1C=CC(=O)C=C1	-7	28	90*	12	22	13
O=C(COC(=O)c1ccc(Br)o1)Nc1ncc(Cl)cc1Cl	-2	5	0	14	4	/
O=[N+]([O-])c1ccc(Sc2nnnn2-c2ccccc2)nc1	-1	37	126*	32	10	101*
C=CCNC(=O)c1ccccc1NC(=O)c1ccc(Cl)c(S(=O)(=O)Nc2ccccc2)c1	-2	5	-1	15	-1	/
O=C(Nc1ccccc1)C1CCOC1=O (configuration not stated)	3	0	3	13	6	/
COc1ccc2cc3cc(C(=O)NCc4ccc5c(c4)OCO5)oc3nc2c1	2	10	3	15	33	/

Screening data deposited in PubChem by Sanford-Burnham Center for Chemical Genomics.
